“Also recorded” adds a separate entry of the source.
What was measured:
[1] = tested on: advanced solid tumors; experiment: Antitumor efficacy; format: in vivo, human
Method in brief: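 Open-label single-centre 3+3 trial in advanced solid tumors. Oral PI3K-inhibitor test compound was given at 50, 80 or 100 mg/day continuously. […] Imaging after each even-numbered cycle; best response per RECIST. FFPE tumor PTEN IHC scored 0/1+/2+.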

[2] = tested on: patients with advanced solid tumors; experiment: Phase Ib 3 + 3 dose escalation: DLT, MTD and recommended phase II dose; format: in vivo, human
[3] = tested on: patients with advanced solid tumors; conditions: cited from earlier work
[4] = tested on: patients with advanced solid tumors; experiment: Adverse events; format: in vivo, human
[5] = 25 patients measurable by RECIST, both groups
[6] = Group 1 (n = 16 subjects), with carboplatin + paclitaxel q21 days
[7] = Group 2 (n = 14 subjects), with carboplatin + weekly paclitaxel q28 days

Nc1cc(C(F)(F)F)c(-c2cc(N3CCOCC3)nc(N3CCOCC3)n2)cn1 [buparlisib]
best response: confirmed partial response (PR) [1, 5]: four
best response: progression of disease [1, 5]: three
confirmed objective response rate ([1]; 25 patients with measurable disease, Groups 1 and 2 (1 CR, 4 PRs; 5/25)): 20%
patients with reductions in measurable disease of at least 20 % and/or at least six cycles ([1]; of patients who completed at least one cycle (18/25)): 72%
patients with reductions in measurable disease of at least 20 % and/or at least six cycles ([1]; of patients who received any study treatment (18/30)): 60%
duration of disease control ([1]; one person, metastatic parotid carcinoma to bone, loss of PTEN expression, Group 2): approximately 20 months
alkaline phosphatase nadir ([1]; same parotid carcinoma patient, baseline 236, normal range 45–129 U/L): 80 U/L
outcome in patients with loss of PTEN expression ([1]; three patients, PTEN IHC score = 0): all derived clinical benefit from treatment; also recorded: experienced objective radiographic tumor reductions or clinical benefit
DLTs ([2]; Group 1, DL2 buparlisib 80 mg/day, three patients): no DLTs
DLTs ([2]; Group 1, DL3 buparlisib 100 mg/day, six evaluable subjects): no DLTs
DLT description ([2]; Group 1, dose level 1, 50 mg/day, NSCLC, 50 F): Grade 3 alkaline phosphatase elevation
MTD for buparlisib ([2]; Group 1: carboplatin AUC 5 + paclitaxel 175 mg/m^2 day 1, 21-day cycle, pegfilgrastim): 100 mg/day
phase II recommended dose of buparlisib ([2]; Group 1 regimen): 100 mg/day
DLTs ([2]; Group 2, DL1 buparlisib 50 mg/day, three patients): no DLTs
DLTs ([2]; Group 2, DL2 buparlisib 80 mg/day, first three patients): no DLTs
subjects who completed cycle 1 without DLT ([2]; Group 2, DL2 buparlisib 80 mg/day, six enrolled): five of six
DLT description ([2]; Group 2, dose level 3, 100 mg/day, NPC, 50 M): Grade 3 uncomplicated neutropenia >7 days
DLT description ([2]; Group 2, dose level 3, 100 mg/day, thyroid cancer, 61 F): Grade 3 uncomplicated neutropenia with grade 2 thrombocytopenia >7 days
MTD for buparlisib ([2]; Group 2: carboplatin AUC 5 day 1 + paclitaxel 80 mg/m^2 days 1, 8, 15, 28-day cycle, no growth factor): 80 mg/day
phase II recommended dose of buparlisib ([2]; Group 2 regimen): 80 mg/day
maximum tolerated dose (MTD) of buparlisib monotherapy [3]: 100 mg/day
most common adverse events ([3]; monotherapy, 83 patients, dose escalation and expansion): decreased appetite, diarrhea, nausea, hyperglycemia, and rash
patients with radiographic responses ([3]; monotherapy, among 83 patients, one confirmed, three unconfirmed): Four
ALT and/or AST elevation, any grade [4, 6]: 9 (56) n (%)
ALT and/or AST elevation, ≥Grade 3 [4, 6]: 2 (13) n (%)
Alkaline phosphatase, increased, any grade [4, 6]: 14 (88) n (%)
Alkaline phosphatase, increased, ≥Grade 3 [4, 6]: 2 (13) n (%)
Alopecia, any grade [4, 6]: 14 (88) n (%)
Anemia, any grade [4, 6]: 13 (81) n (%)
Anemia, ≥Grade 3 [4, 6]: 2 (13) n (%)
Anorexia, any grade [4, 6]: 13 (81) n (%)
Anorexia, ≥Grade 3 [4, 6]: 1 (6) n (%)
Anxiety, any grade [4, 6]: 6 (38) n (%)
Anxiety, ≥Grade 3 [4, 6]: 0 n (%)
Arthralgia, any grade [4, 6]: 13 (81) n (%)
Arthralgia, ≥Grade 3 [4, 6]: 1 (6) n (%)
Constipation, any grade [4, 6]: 11 (69) n (%)
Constipation, ≥Grade 3 [4, 6]: 0 n (%)
Cough, any grade [4, 6]: 9 (56) n (%)
Cough, ≥Grade 3 [4, 6]: 0 n (%)
Depressed mood, any grade [4, 6]: 6 (38) n (%)
Depressed mood, ≥Grade 3 [4, 6]: 1 (6) n (%)
Diarrhea, any grade [4, 6]: 14 (88) n (%)
Diarrhea, ≥Grade 3 [4, 6]: 1 (6) n (%)
Dizziness, any grade [4, 6]: 10 (63) n (%)
Dizziness, ≥Grade 3 [4, 6]: 0 n (%)
Dyspnea, any grade [4, 6]: 11 (69) n (%)
Dyspnea, ≥Grade 3 [4, 6]: 0 n (%)
Fatigue, any grade [4, 6]: 14 (88) n (%)
Fatigue, ≥Grade 3 [4, 6]: 1 (6) n (%)
Hypercholesterolemia, any grade [4, 6]: 7 (44) n (%)
Hypercholesterolemia, ≥Grade 3 [4, 6]: 0 n (%)
Hyperglycemia, any grade [4, 6]: 15 (94) n (%)
Hyperglycemia, ≥Grade 3 [4, 6]: 2 (13) n (%)
Hypertension, any grade [4, 6]: 6 (38) n (%)
Hypertension, ≥Grade 3 [4, 6]: 0 n (%)
Hypertriglyceridemia, any grade [4, 6]: 7 (44) n (%)
Hypertriglyceridemia, ≥Grade 3 [4, 6]: 0 n (%)
Hypoalbuminemia, any grade [4, 6]: 14 (88) n (%)
Hypoalbuminemia, ≥Grade 3 [4, 6]: 0 n (%)
Hypocalcemia, any grade [4, 6]: 6 (38) n (%)
Hypocalcemia, ≥Grade 3 [4, 6]: 1 (6) n (%)
Hypomagnesemia, any grade [4, 6]: 10 (63) n (%)
Hypomagnesemia, ≥Grade 3 [4, 6]: 0 n (%)
Hyponatremia, any grade [4, 6]: 8 (50) n (%)
Hyponatremia, ≥Grade 3 [4, 6]: 3 (19) n (%)
Hypophosphatemia, any grade [4, 6]: 2 (13) n (%)
Hypophosphatemia, ≥Grade 3 [4, 6]: 2 (13) n (%)
INR, increased, any grade [4, 6]: 6 (38) n (%)
INR, increased, ≥Grade 3 [4, 6]: 0 n (%)
Leukopenia, any grade [4, 6]: 12 (75) n (%)
Leukopenia, ≥Grade 3 [4, 6]: 2 (13) n (%)
Lymphopenia, any grade [4, 6]: 12 (75) n (%)
Lymphopenia, ≥Grade 3 [4, 6]: 12 (75) n (%)
Mucositis, oral, any grade [4, 6]: 6 (38) n (%)
Mucositis, oral, ≥Grade 3 [4, 6]: 0 n (%)
Myalgia, any grade [4, 6]: 11 (69) n (%)
Myalgia, ≥Grade 3 [4, 6]: 1 n (%)
Nausea, any grade [4, 6]: 12 (75) n (%)
Nausea, ≥Grade 3 [4, 6]: 0 n (%)
Neuropathy, sensory, any grade [4, 6]: 7 (44) n (%)
Neuropathy, sensory, ≥Grade 3 [4, 6]: 1 (6) n (%)
Neutropenia, any grade [4, 6]: 4 (25) n (%)
Neutropenia, ≥Grade 3 [4, 6]: 2 (13) n (%)
Rash, skin toxicity, any grade [4, 6]: 13 (81) n (%)
Rash, skin toxicity, ≥Grade 3 [4, 6]: 0 n (%)
Thrombocytopenia, any grade [4, 6]: 13 (81) n (%)
Thrombocytopenia, ≥Grade 3 [4, 6]: 3 (19) n (%)
incidence rate of ≥grade 3 leukopenia ([4]; Group 2): 64%
incidence rate of ≥grade 3 neutropenia ([4]; Group 2): 79%
ALT and/or AST elevation, any grade [4, 7]: 6 (43) n (%)
ALT and/or AST elevation, ≥Grade 3 [4, 7]: 1 (7) n (%)
Alkaline phosphatase, elevated, any grade [4, 7]: 5 (36) n (%)
Alkaline phosphatase, elevated, ≥Grade 3 [4, 7]: 1 (7) n (%)
Alopecia, any grade [4, 7]: 11 (79) n (%)
Anemia, any grade [4, 7]: 14 (100) n (%)
Anemia, ≥Grade 3 [4, 7]: 1 (7) n (%)
Anorexia, any grade [4, 7]: 9 (64) n (%)
Anorexia, ≥Grade 3 [4, 7]: 0 n (%)
Anxiety, any grade [4, 7]: 5 (36) n (%)
Anxiety, ≥Grade 3 [4, 7]: 0 n (%)
Arthralgia, any grade [4, 7]: 7 (50) n (%)
Arthralgia, ≥Grade 3 [4, 7]: 0 n (%)
Constipation, any grade [4, 7]: 8 (57) n (%)
Constipation, ≥Grade 3 [4, 7]: 0 n (%)
Cough, any grade [4, 7]: 8 (57) n (%)
Cough, ≥Grade 3 [4, 7]: 0 n (%)
Diarrhea, any grade [4, 7]: 7 (50) n (%)
Diarrhea, ≥Grade 3 [4, 7]: 0 n (%)
Dyspepsia, any grade [4, 7]: 6 (43) n (%)
Dyspepsia, ≥Grade 3 [4, 7]: 0 n (%)
Fatigue, any grade [4, 7]: 11 (79) n (%)
Fatigue, ≥Grade 3 [4, 7]: 2 (14) n (%)
Hypercholesterolemia, any grade [4, 7]: 9 (64) n (%)
Hypercholesterolemia, ≥Grade 3 [4, 7]: 0 n (%)
Hyperglycemia, any grade [4, 7]: 14 (100) n (%)
Hyperglycemia, ≥Grade 3 [4, 7]: 0 n (%)
Hypertension, any grade [4, 7]: 6 (43) n (%)
Hypertension, ≥Grade 3 [4, 7]: 0 n (%)
Hypertriglyceridemia, any grade [4, 7]: 8 (57) n (%)
Hypertriglyceridemia, ≥Grade 3 [4, 7]: 1 (7) n (%)
Hypoalbuminemia, any grade [4, 7]: 13 (93) n (%)
Hypoalbuminemia, ≥Grade 3 [4, 7]: 0 n (%)
Hypocalcemia, any grade [4, 7]: 5 (36) n (%)
Hypocalcemia, ≥Grade 3 [4, 7]: 0 n (%)
Hypokalemia, any grade [4, 7]: 5 (36) n (%)
Hypokalemia, ≥Grade 3 [4, 7]: 1 (7) n (%)
Hypomagnesemia, any grade [4, 7]: 7 (50) n (%)
Hypomagnesemia, ≥Grade 3 [4, 7]: 0 n (%)
Hyponatremia, any grade [4, 7]: 6 (43) n (%)
Hyponatremia, ≥Grade 3 [4, 7]: 0 n (%)
Leukopenia, any grade [4, 7]: 14 (100) n (%)
Leukopenia, ≥Grade 3 [4, 7]: 9 (64) n (%)
Lymphopenia, any grade [4, 7]: 7 (50) n (%)
Lymphopenia, ≥Grade 3 [4, 7]: 7 (50) n (%)
Mucositis, oral, any grade [4, 7]: 5 (36) n (%)
Mucositis, oral, ≥Grade 3 [4, 7]: 2 (14) n (%)
Myalgia, any grade [4, 7]: 5 (36) n (%)
Myalgia, ≥Grade 3 [4, 7]: 0 n (%)
Nausea, any grade [4, 7]: 10 (71) n (%)
Nausea, ≥Grade 3 [4, 7]: 0 n (%)
Neuropathy, sensory, any grade [4, 7]: 5 (36) n (%)
Neuropathy, sensory, ≥Grade 3 [4, 7]: 0 n (%)
Neutropenia, any grade [4, 7]: 13 (93) n (%)
Neutropenia, ≥Grade 3 [4, 7]: 11 (79) n (%)
Pain, not otherwise specified, any grade [4, 7]: 5 (36) n (%)
Pain, not otherwise specified, ≥Grade 3 [4, 7]: 0 n (%)
Rash, skin toxicity, any grade [4, 7]: 8 (57) n (%)
Rash, skin toxicity, ≥Grade 3 [4, 7]: 0 n (%)
Thrombocytopenia, any grade [4, 7]: 13 (93) n (%)
Thrombocytopenia, ≥Grade 3 [4, 7]: 0 n (%)
febrile neutropenia ([4]; both groups): no episodes of febrile neutropenia
treatment-related deaths ([4]; both groups): no treatment-related deaths

From PMC6698915 (Cancer chemotherapy and pharmacology, 2015)
